MC4R barr agon: human MC4R agonism via beta-arrestin. U2OS MC4R beta-arrestin complementation, luminescence; percent of melanotan II response, DMSO zero. P32245. hit rate 0.98% among 360,000. activation, % at 8.9 µM. AID 540308;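 active = activation above a per-plate cutoff, the mean activation of sample wells on that plate plus 3 SD, cut at about 8% in these data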
HTR2A ag: mouse HTR2A agonism via beta-arrestin recruitment. P35363. CHO-K1 mHTR2A beta-arrestin complementation, luminescence; percent of 30 µM serotonin response. activation, % at 7.6 µM. hit rate 0.66% among 360,000. AID 624169;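 active = activation above a run cutoff, the mean activation of all tested compounds plus 3 SD, cut at about 14% in these data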;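 also: 0% = plate median of compound wells and 100% = 30 µM serotonin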
EBI2 block: blocks human EBI2 receptor beta-arrestin signaling; inhibition, % at 5 µM; EBI2 beta-arrestin recruitment, luminescence, 7a,25-OHC stimulated; hit rate 0.81% among 360,000; P32249; AID 651636; in the data active = inhibition above about 38%;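 also: enzyme fragment complementation signal reports receptor beta-arrestin coupling in cells; 0% = agonist plus DMSO wells and 100% = wells without agonist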
Target sequence (P32249 whole entry, looked up, the tested form may be a part): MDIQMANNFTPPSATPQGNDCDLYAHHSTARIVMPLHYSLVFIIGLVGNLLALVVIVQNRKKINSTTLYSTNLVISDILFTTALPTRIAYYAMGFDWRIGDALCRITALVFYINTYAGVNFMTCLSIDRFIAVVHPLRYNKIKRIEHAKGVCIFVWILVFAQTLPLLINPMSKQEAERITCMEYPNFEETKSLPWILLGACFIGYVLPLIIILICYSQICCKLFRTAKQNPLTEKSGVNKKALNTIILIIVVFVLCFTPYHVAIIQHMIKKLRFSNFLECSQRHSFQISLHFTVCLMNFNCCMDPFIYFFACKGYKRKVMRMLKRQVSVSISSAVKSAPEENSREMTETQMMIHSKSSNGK
MC4R antag cAMP: human MC4R antagonism in cAMP assay. P32245. MC4R-expressing cells, MTII-stimulated cAMP, LANCE TR-FRET. inhibition, % at 6.5 µM. hit rate 0.48% among 360,000;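 active = inhibition above its plate's cutoff, the mean of tested wells on that plate plus 3 SD, cut at about 29% in these data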;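 also: 0% = Melanotan II alone and 100% = Melanotan II plus saturating MCL0020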
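Material: U2OS-MC4R stable cell line | Reagent: Melanotan II challenge after compound preincubation | Doses: One concentration, 6.5 µM nominal | Incubation: 30-min compound preincubation, 1-h Melanotan II challenge, 1-h detection, room temperature | Signal: TR-FRET cAMP assay | Replicates: One well per compound, no replicates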
OPRM1 ag: counter-screen for mouse HTR2A agonists: human mu opioid receptor agonists; shares compounds with HTR2A ag; U2OS OPRM1 beta-arrestin PathHunter, luminescence; DMSO 0%, DAMGO 9.3 µM 100%; activation, % at 9.3 µM; hit rate 5.3% among 2,300; AID 624380;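 active = mean activation above the mean of DMSO-only wells plus 3 SD, cut at about 0.5% in these data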
HTR2A ag conf: confirmation of mouse HTR2A serotonin receptor agonists; CHO-K1 PathHunter beta-arrestin recruitment, luminescence; DMSO 0%, 30 µM serotonin 100%; hit rate 19% among 2,300; AID 624381; activation, % at 7.6 µM; shares compounds with HTR2A ag;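 active = mean activation across triplicates above the hit threshold derived in the original primary screen, cut at about 15% in these data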
* hit, by the source's call; · = not tested or not shown. Most compounds without a hit are left out; they make up all but 2.8% or so of the library.

SMILES	MC4R barr agon	HTR2A ag	EBI2 block	MC4R antag cAMP	OPRM1 ag	HTR2A ag conf
NC(=NCc1ccccc1)NN=Cc1ccnc2ccccc12	·	-11	1	·	·	·
CC(=O)N1CCN(C(=O)c2ccc(Cl)c(NC(=O)c3cccs3)c2)CC1	-1	15*	-3	1	-1	-3
COc1cc(CN2C[C@@H](CO)O[C@@H](n3cnc4c(NCCN(C)C)ncnc43)C2)cc(OC)c1OC	0	2	-4	7	·	·
COC(=O)C(c1ccccc1)N(Cc1cccc(CN(C(C(=O)OC)c2ccccc2)S(C)(=O)=O)c1)S(C)(=O)=O (configuration not stated)	1	7	6	14	·	·
CC(C)Cc1cc(C(=O)Nc2sc3c(c2C#N)CCC3)no1	-1	17*	-2	2	0	4
Cc1[nH]c2ccccc2c1C(c1ccccn1)N1CCC(C(N)=O)CC1 (configuration not stated)	3	17*	-1	10	0	-5
Nc1[nH]c(C(=O)c2ccccc2)c(-c2ccccc2Cl)c1C(=O)c1ccccc1	·	-4	-7	·	·	·
COc1ccc(-c2cccc(NS(=O)(=O)c3cccc([N+](=O)[O-])c3)c2)nn1	-2	17*	2	5	0	-3
Cc1ccc2nc(C(C)(C)C)c(Cc3cccc(Cl)c3)n2c1	·	-3	10	·	·	·
CNC[C@H](O)c1cccc(O)c1	0	17*	2	3	0	47*
COc1ccc2c(c1)CCCC21NC(=O)N(CC(=O)NCc2cccs2)C1=O (configuration not stated)	-1	19*	4	-1	0	1
O=C(c1ccc(Br)o1)N1CCN(c2ccccn2)CC1	0	4	-1	-3	·	·
COc1ccc(C(C)=O)cc1COC(=O)[C@H](Cc1ccccc1)NC(=O)c1ccco1	1	3	-2	9	·	·
COc1ccc(-c2oc3ccc(-c4ccc(OC)nc4)cc3c2-c2ccc(OC)cc2)cc1	0	3	20	-1	·	·
O=C(Nc1ccc(Cl)cc1)N1CCCC1	1	5	6	2	·	·
COc1ccc(NC(=O)C2CC(=O)N(c3ccccc3C)C2)c(OC)c1 (configuration not stated)	0	15*	-10	-6	-1	-3
CSCCC(NC(=O)c1ccccc1Cl)C(=O)NCCOc1ccc(C)cc1 (configuration not stated)	-1	-3	17	2	·	·
CN(NC(=O)C(=O)NCc1ccco1)C(=O)Nc1ccc(Cl)cc1	·	0	9	·	·	·
O=C(NCc1cccnc1)c1ccc(-c2ccc(Cl)cc2)o1	0	-2	3	11	·	·
CN1CCN(c2ccc(NC(=O)c3ccc(C#N)cc3F)cc2Cl)CC1	2	-8	4	15	·	·
COCCCN1C(=O)C(CC(=O)NCCCN(C)C)CC(C(=O)N(C(C)C)C(C)C)=C1C (configuration not stated)	·	1	-9	·	·	·
c1ccc(COc2cccc(CN3CCN(c4ccccn4)CC3)c2)cc1	6	36*	-6	-8	-1	93*
O=C(NCc1ccccn1)C(F)(F)C(F)(F)C(=O)NCc1ccccn1	-1	15*	-9	9	0	-3
Cc1csc(NC(=O)CSc2ncn(-c3ccccc3)n2)n1	-1	21*	-4	6	0	0
CCc1nc2ccc(C(=O)N3CCN(S(=O)(=O)CC)CC3)cn2c1N(C)C(=O)c1cccc(OC)c1	0	3	-24	6	·	·
SMILES	MC4R barr agon	HTR2A ag	EBI2 block	MC4R antag cAMP	OPRM1 ag	HTR2A ag conf
CCOc1ccccc1NC(=O)CSc1nnc(CNC(=O)c2ccccc2F)o1	-2	17*	-1	3	-1	-4
Cc1n[nH]c(=S)n(/N=C/c2cccs2)c1=O	-1	14*	-1	7	-1	-5
O=[N+]([O-])C1C(c2ccccc2)C12c1ccccc1-c1ccccc12 (configuration not stated)	0	1	-9	-15	·	·
Cc1ccc(S(=O)(=O)NCC(=O)N2CCCCC2)cc1	0	14*	-4	8	-1	-3
CCOCCn1c(SCC(=O)OCc2ccccc2)nc2c1c(=O)[nH]c(=O)n2C	2	17*	-5	26	0	1
COc1ccc(NC(=O)c2cc(-c3cc(Cl)ccc3OC)n[nH]2)cc1OC	0	-3	18	16	·	·
Cc1cccc(C)c1NC(=O)N1CCN(c2nc3ccccc3s2)CC1	-2	39*	2	10	0	0
COc1ccc2c(c1)CC/C2=N\NC(=O)c1ccccc1	-1	15*	-10	-2	-1	-2
CC(=O)NC(Cc1ccccc1)C(=O)NC1CCN(C(=O)c2cnccn2)CC1 (configuration not stated)	-1	19*	0	0	0	-2
O=C(C1CCCCC1)N1C[C@H](n2cc(C3CC3)nn2)[C@@H](O)C[C@@H]1c1ccc(Cl)cc1	1	7	-5	0	·	·
CCOC(=O)CNC(=S)N(CCCN1CCCC1)Cc1cccs1	-2	29*	0	22	-1	10
COc1ccccc1N1CCN(C(=O)c2cc(C3CC3)on2)CC1	-1	-1	-6	5	·	·
COc1ccc2c(c1)OC(=O)CC2c1ccccc1OC (configuration not stated)	0	16*	-4	2	0	-3
O=C(CCc1ccccc1)NNC(=O)COc1ccc([N+](=O)[O-])cc1	-3	0	7	3	·	·
CCOC(=O)C1=CC[C@@H](c2ccccc2C(F)(F)F)N(S(=O)(=O)c2ccc(C)cc2)[C@H]1c1ccc(C#N)cc1	·	17*	11	·	0	-3
COC(=O)[C@@]1(Cc2ccc(F)cc2)[C@H]2c3cc(C(=O)N(C)C)n(CCc4c[nH]c5ccc(O)cc45)c3C[C@H]2CN1C(=O)c1ccccc1	·	26*	7	·	0	11
N#Cc1cc([N+](=O)[O-])ccc1NC(=O)COC(=O)C1CCC(=O)N1 (configuration not stated)	-2	-5	-7	-8	·	·
CCS(=O)(=O)c1ccc(-c2csc(-c3ccccc3)n2)c(Cl)c1Cl	3	16*	22	7	0	2
CN(C)CCCn1c(NC(=O)C2CCCCC2)nc2ccccc21	0	20*	-7	3	-1	4
